Source: ChEMBL document CHEMBL1125636, “L-687,908, a potent hydroxyethylene-containing HIV protease inhibitor” (J Med Chem, 1991)
In brackets after ≈: the same amount, converted by molar mass. Where a SMILES comes first, the peptide text is derived from it.

Experiments:
[1] = molecular target: Human immunodeficiency virus type 1 protease (Human immunodeficiency virus 1, UniProt Q72874); experiment: Inhibition of HIV-1 protease; assay type: functional
Procedure, shortened: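 HIV-1 protease peptide hydrolysis: octapeptide substrate H2N-ValSerGlnAsn(β-naphthyl-Ala)ProIle-Val-OH at 430 μM (Km = 160 μM), enzyme at 0.030 nM; cleavage quantitated by HPLC; IC50 from this readout.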

H9 = experiment: Minimum inhibitory concentration required to prevent HIV infection was determined in H9 human T-lymphoid cell culture; assay type: functional
Procedure, shortened: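 H9 human T-lymphoid cells were infected with HIV-1 IIIb at a multiplicity of infection of 1.0%, with no compound present. Compound was added 1 day after infection, predissolved in DMSO and serially diluted in RPMI-1640 with 10% FBS. Medium with fresh compound was replaced every 2–3 days. Cells were harvested at 14 days and scored by immunofluorescence with anti-HIV-1 human serum. MIC was the lowest concentration totally preventing spread beyond the initially infected cells.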

Renin [2] = molecular target: T1, Renin (Rattus norvegicus, UniProt P08424); experiment: Concentration required to inhibit 50% activity of plasma renin was determined at pH 7.4; Inactive; assay type: functional, cell-free
T1 sequence (P08424 whole entry): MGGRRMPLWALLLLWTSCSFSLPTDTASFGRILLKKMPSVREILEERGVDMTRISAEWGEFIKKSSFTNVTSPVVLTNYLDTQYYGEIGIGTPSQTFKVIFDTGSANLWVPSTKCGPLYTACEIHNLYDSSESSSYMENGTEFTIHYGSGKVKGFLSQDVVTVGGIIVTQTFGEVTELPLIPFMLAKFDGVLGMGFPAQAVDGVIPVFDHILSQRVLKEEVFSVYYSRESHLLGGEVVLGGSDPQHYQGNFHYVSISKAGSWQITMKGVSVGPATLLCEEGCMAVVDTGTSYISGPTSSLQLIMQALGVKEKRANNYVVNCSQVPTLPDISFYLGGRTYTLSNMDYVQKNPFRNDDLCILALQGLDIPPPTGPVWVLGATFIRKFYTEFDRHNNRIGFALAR

Renin [3] = molecular target: T1, Renin; experiment: Concentration required to inhibit 50% activity of renin was determined; assay type: functional
Procedure, shortened: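 Purified plasma renin, assayed at pH 7.4; IC50 reported.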

| Compound | IC50 [1] | MIC (H9) | IC50 (Renin [2]) | IC50 (Renin [3]) |
| --- | --- | --- | --- | --- |
| CC(C)CC(NC(=O)[C@H](Cc1ccccc1)C[C@H](O)[C@H](Cc1ccccc1)NC(=O)OC(C)(C)C)C(=O)NCCc1ccccc1 (stereo partly specified) | 12 nM | – | – | – |
| CC(C)(C)OC(=O)N[C@@H](Cc1ccccc1)[C@@H](O)C[C@@H](Cc1ccccc1)C(=O)NCc1ccccc1 | 111 nM | > 50 µM | – | – |
| CC(C)CC(NC(=O)[C@H](Cc1ccccc1)C[C@H](O)[C@H](Cc1ccccc1)NC(=O)OC(C)(C)C)C(=O)NCc1ccccc1 (stereo partly specified) | 1.4 nM | 3 µM (≈ 1.85 µg/mL) | – | – |
| CCC(C)C(NC(=O)[C@H](Cc1ccccc1)C[C@H](O)[C@H](Cc1ccccc1)NC(=O)OC(C)(C)C)C(=O)NCc1ccccc1 (stereo partly specified) | 0.71 nM | 1.5 µM (≈ 0.924 µg/mL) | – | – |
| CCC(C)C(NC(=O)[C@H](Cc1ccccc1)C[C@H](O)[C@H](Cc1ccccc1)NC(=O)OC(C)(C)C)C(=O)NCC(O)CO (stereo partly specified) | 0.15 nM | 1.5 µM (≈ 0.9 µg/mL) | – | – |
| CC(C)C[C@H](NC(=O)[C@H](Cc1ccccc1)C[C@H](O)[C@H](Cc1ccccc1)NC(=O)OC(C)(C)C)C(=O)N[C@@H](Cc1ccccc1)C(N)=O | 0.6 nM | 6 µM (≈ 4.04 µg/mL) | > 10000 nM | – |
| CC[C@H](C)[C@H](NC(=O)[C@H](Cc1ccccc1)C[C@H](O)[C@H](Cc1ccccc1)NC(=O)OC(C)(C)C)C(=O)NCc1nc2ccccc2[nH]1 | 0.07 nM | 0.2 µM (≈ 0.131 µg/mL) | – | – |
| CC[C@H](C)[C@H](NC(=O)[C@H](C/C=C/c1ccccc1)C[C@H](O)[C@H](Cc1ccccc1)NC(=O)OC(C)(C)C)C(=O)NCc1nc2ccccc2[nH]1 | 0.03 nM | 0.012 µM (≈ 0.00818 µg/mL) | – | – |
| CC(C)C[C@H](NC(=O)[C@H](Cc1ccccc1)C[C@H](O)[C@H](Cc1ccccc1)NC(=O)[C@H](Cc1ccccc1)NC(=O)OC(C)(C)C)C(=O)N[C@@H](Cc1ccccc1)C(N)=O | 20 nM | – | – | – |
| CC(C)C[C@H](NC(=O)[C@H](Cc1ccccc1)C[C@H](O)[C@H](Cc1ccccc1)NC(=O)CC(C)(C)C)C(=O)N[C@@H](Cc1ccccc1)C(N)=O | 6 nM | – | – | – |
| CC(C)CC(NC(=O)[C@H](Cc1ccccc1)C[C@H](O)[C@H](Cc1ccccc1)NC(=O)OC(C)(C)C)C(N)=O (stereo partly specified) | 12 nM | 6 µM (≈ 3.15 µg/mL) | – | – |
| CC(C)CCNC(=O)[C@H](Cc1ccccc1)C[C@H](O)[C@H](Cc1ccccc1)NC(=O)OC(C)(C)C | 470 nM | – | – | – |
| CC(C)C[C@H](NC(=O)[C@H](C/C=C/c1ccccc1)C[C@H](O)[C@H](Cc1ccccc1)NC(=O)OC(C)(C)C)C(=O)N[C@@H](Cc1ccccc1)C(N)=O | 0.15 nM | 6 µM (≈ 4.19 µg/mL) | – | – |
| CC(C)C[C@H](NC(=O)[C@H](Cc1ccccc1)C[C@H](O)[C@H](Cc1ccccc1)NC(=O)[C@H](Cc1ccccc1)NC(=O)[C@H](Cc1ccccc1)NC(=O)OC(C)(C)C)C(=O)N[C@@H](Cc1ccccc1)C(N)=O (HELM PEPTIDE1{[CC(C)(C)OC(=O)[*:2]].F.F.[O=C([C@H](Cc1ccccc1)C[C@H](O)[C@H](Cc1ccccc1)N[*:1])[*:2]].L.F.[am]}$$$$V2.0) | 1 nM | 50 µM (≈ 48.4 µg/mL) | – | 73 nM |
